Assay results from article PMC6579116 (Macromolecular bioscience, 2019).

Assays:
[1] = TEM analysis of nanofiber formation, diameter and length; type: physicochemical; details: 1 mM in PBS, 30 measurements from three images; for Length, Average / Length, Median: ImageJ
How it was run: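 Nanofiber diameter and length were measured by hand on TEM images in ImageJ; overlapping fibers ruled out automated tracing.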

[2] = Treatment study serum chemistry; type: in vivo, mouse; details: for Creatine: 6 mg/kg
[3] = tested on: atherosclerosis in LDLR KO mice fed high fat diet; assay: Atherosclerosis treatment study; type: in vivo, mouse; details: both sexes; IV twice per week for 8 weeks
How it was run: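 LDLR KO mice on high-fat diet (20% fat, 0.2% cholesterol, 34% sucrose) from 4 weeks of age. After 14 weeks on diet, IV injection under isoflurane (dorsal penile vein, males; retro-orbital, females) twice weekly for 8 weeks. […] Controls: PBS, scrambled PA. Aortic root sections stained with Oil Red O; plaque area/total root area. n=8–10 mice/group; ANOVA with post-hoc t-test.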

[4] = male LDLR KO mice, IV twice per week for 8 weeks

Row | Compound | Diameter, Max. [1] [nm] | Diameter, Min. [1] [nm] | Length, Max. [1] [nm] | Length, Min. [1] [nm] | Length, Average [1] [nm] | Length, Median [1] [nm] | liver toxicity: aspartate aminotransferase (AST) in the blood in comparison to PBS, male mice [2, 4] | Creatine ([2]; mouse, in vivo, iv) | reversal of atherosclerosis from baseline levels [3] | liver toxicity: aspartate aminotransferase (AST) in the blood in comparison to PBS, male mice ([2]; mouse, in vivo, iv)
1 | C16-V2A2E2-G-DWFKAFYDKVAEKFKEAF-NH2 [ApoA1 PA] | 14.4 | 6.2 | 2183.3 | 39.4 | 626.9 | 615.9 | Neither ApoA1-LXR PAs nor ApoA1 PAs increased AST levels | 0(0–0.1) 0(0–0.1) 0(0–0.1) U/L |  | 
2 | O=C(O)Cc1cccc(OCCCN(Cc2cccc(C(F)(F)F)c2Cl)CC(c2ccccc2)c2ccccc2)c1 [LXR, GW3965, reference compound] |  |  |  |  |  |  |  |  | approximately 5% | significantly elevated levels
3 | C16-V2A2E2-C-DWFAKDYFKKAFVEEFAK-NH2 [Scr PA] | 18.3 | 8.8 | 1472.9 | 30.0 | 403.8 | 257.6 | significantly elevated levels | 0(0–0.1) 0(0–0.1) 0(0–0.1) U/L |  | 
